Test results published in PMC4691888 (Genes & Development, 2015).
Positions count from the first letter of the chain named. No end group written: not given here. Me2 = α-N-dimethylated N-terminal residue

What was measured:
human NRMT1 [1] = target: T1, human NRMT1 (Homo sapiens, UniProt Q9BV86); test: Thermofluor shift assay; type: binding; conditions: CENP-A (1-9) peptides, 360 μM; 1 mg/mL NRMT1, 180 μM SAH, pH 8.0
T1 sequence (Q9BV86 1-223): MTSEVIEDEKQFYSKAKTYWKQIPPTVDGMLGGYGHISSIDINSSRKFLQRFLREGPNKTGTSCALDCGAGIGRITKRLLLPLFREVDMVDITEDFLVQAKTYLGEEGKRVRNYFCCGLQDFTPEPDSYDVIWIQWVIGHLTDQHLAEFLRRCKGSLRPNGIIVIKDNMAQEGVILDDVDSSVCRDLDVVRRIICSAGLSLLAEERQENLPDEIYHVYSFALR

human NRMT1 [2] = target: T1, human NRMT1; test: MALDI-TOF MS-based methylation assay of native and mutant CENP-A; type: biochemical; conditions: 5 h incubation, CENP-A (1-9) peptides
How it was run: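 Recombinant His-tagged human NRMT1, expressed in E. coli and purified, incubated 5 h with native or mutant CENP-A peptides. Methylated products detected by MALDI-TOF mass spectrometry. Abundance of each methylation state scored semi-quantitatively (full or half abundance levels); products not detected are recorded as ND.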

human NRMT1 [3] = target: T1, human NRMT1; conditions: ref Okada et al. 2007; Tooley et al. 2010; Bailey et al. 2013; cited from earlier work
human NRMT1 (human) = human NRMT1 (human) (UniProt Q9BV86); test: thermofluor shift assay
human NRMT1 [4] = target: T1, human NRMT1; test: Histone peptide methylation profiling by NRMT1; type: biochemical; conditions: nine-residue N-terminal histone peptides; MALDI-TOF MS
How it was run: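 Wild-type human NRMT1, produced recombinantly in E. coli and purified as a His-tagged protein, incubated with native or mutant peptide substrates for 5 h. Methylated products detected by MALDI-TOF MS and scored semi-quantitatively by relative abundance of each methylation state (full or half abundance), with not-detected products recorded as ND.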

human NRMT1 D180N = target: T2, human NRMT1 D180N (human, UniProt Q9BV86 1-223, D180N); test: cell-based or functional assay
T2 sequence: T1 sequence (Q9BV86 1-223) with D180N

human NRMT1 [5] = target: T3, human NRMT1 (human, UniProt Q9BV86 1-223); test: thermofluor shift assay
T3 sequence (looked up): T1 sequence (Q9BV86 1-223)

human NRMT1 [6] = target: T3, human NRMT1; test: ITC

## (G1P)PRRRSRKP
Human NRMT1 [1]
  Tm increase (stabilization) compared with NRMT1-SAH binary complex: 5.5 °C
Human NRMT1 [2]
  methylation capacity / state preference, in words: full state

## myosin light chain 3: reported NRMT1 substrate protein
Human NRMT1 [3]
  reported NRMT1 substrate, in words: reported NRMT1 substrates

## α-N-trimethylated CENP-A peptide
Human NRMT1 (human)
  Tm of the NRMT1–CENP-A complex: 50 °C

## α-N-monomethylated CENP-A peptide
Human NRMT1 (human)
  Tm of the NRMT1–CENP-A complex: 49 °C

## (G1A)PRRRSRKP
Human NRMT1 [1]
  Tm increase (stabilization) compared with NRMT1-SAH binary complex: 1.5 °C
Human NRMT1 [2]
  methylation capacity / state preference, in words: full state

## PPKTSGKAA [DmH2B (fruit fly)]
Human NRMT1 [4]
  methylation by NRMT1, in words: dimethylation

## (G1S)PRRRSRKP
Human NRMT1 [1]
  Tm increase (stabilization) compared with NRMT1-SAH binary complex: 3 °C
Human NRMT1 [2]
  methylation capacity / state preference, in words: α-N-monomethylation being the major product form

## GPRRRSRKP [CENP-A (1–9) peptide, unmodified]
Human NRMT1 D180N
  in vitro methylation assay of CENP-A, drop of activity against wild-type enzyme: ~4 fold

B1: kelch-like protein 31: reported NRMT1 substrate protein (protein, UniProt Q9H511 2-634, looked up)
Kelch-like protein 31: APKKKIVKKNKGDINEMTIIVEDSPLNKLNALNGLLEGGNGLSCISSELTDASYGPNLLEGLSKMRQENFLCDLVIGTKTKSFDVHKSVMASCSEYFYNILKKDPSIQRVDLNDISPLGLATVIAYAYTGKLTLSLYTIGSIISAAVYLQIHTLVKMCSDFLIREMSVENCMYVVNIAETYSLKNAKAAAQKFIRDNFLEFAESDQFMKLTFEQINELLIDDDLQLPSEIVAFQIAMKWLEFDQKRVKYAADLLSNIRFGTISAQDLVNYVQSVPRMMQDADCHRLLVDAMNYHLLPYHQNTLQSRRTRIRGGCRVLVTVGGRPGLTEKSLSRDILYRDPENGWSKLTEMPAKSFNQCVAVMDGFLYVAGGEDQNDARNQAKHAVSNFCRYDPRFNTWIHLASMNQKRTHFSLSVFNGLVYAAGGRNAEGSLASLECYVPSTNQWQPKTPLEVARCCHASAVADGRVLVTGGYIANAYSRSVCAYDPASDSWQELPNLSTPRGWHCAVTLSDRVYVMGGSQLGPRGERVDVLTVECYSPATGQWSYAAPLQVGVSTAGVSALHGRAYLVGGWNEGEKKYKKCIQCFSPELNEWTEDDELPEATVGVSCCTLSMPNNVTRESRASSVSSVPVSI
Human NRMT1 [3]
  reported NRMT1 substrate, in words: reported NRMT1 substrates

B2: retinoblastoma protein: reported NRMT1 substrate protein (protein, UniProt P06400 2-928, looked up)
Retinoblastoma-associated …: PPKTPRKTAATAAAAAAEPPAPPPPPPPEEDPEQDSGPEDLPLVRLEFEETEEPDFTALCQKLKIPDHVRERAWLTWEKVSSVDGVLGGYIQKKKELWGICIFIAAVDLDEMSFTFTELQKNIEISVHKFFNLLKEIDTSTKVDNAMSRLLKKYDVLFALFSKLERTCELIYLTQPSSSISTEINSALVLKVSWITFLLAKGEVLQMEDDLVISFQLMLCVLDYFIKLSPPMLLKEPYKTAVIPINGSPRTPRRGQNRSARIAKQLENDTRIIEVLCKEHECNIDEVKNVYFKNFIPFMNSLGLVTSNGLPEVENLSKRYEEIYLKNKDLDARLFLDHDKTLQTDSIDSFETQRTPRKSNLDEEVNVIPPHTPVRTVMNTIQQLMMILNSASDQPSENLISYFNNCTVNPKESILKRVKDIGYIFKEKFAKAVGQGCVEIGSQRYKLGVRLYYRVMESMLKSEEERLSIQNFSKLLNDNIFHMSLLACALEVVMATYSRSTSQNLDSGTDLSFPWILNVLNLKAFDFYKVIESFIKAEGNLTREMIKHLERCEHRIMESLAWLSDSPLFDLIKQSKDREGPTDHLESACPLNLPLQNNHTAADMYLSPVRSPKKKGSTTRVNSTANAETQATSAFQTQKPLKSTSLSLFYKKVYRLAYLRLNTLCERLLSEHPELEHIIWTLFQHTLQNEYELMRDRHLDQIMMCSMYGICKVKNIDLKFKIIVTAYKDLPHAVQETFKRVLIKEEEYDSIIVFYNSVFMQRLKTNILQYASTRPPTLSPIPHIPRSPYKFPSSPLRIPGGNIYISPLKSPYKISEGLPTPTKMTPRSRILVSIGESFGTSEKFQKINQMVCNSDRVLKRSAEGSNPPKPLKKLRFDIEGSDEADGSKHLPGESKFQQKLAEMTSTRTRMQKQKMNDSMDTSNKEEK
Human NRMT1 [3]
  reported NRMT1 substrate, in words: reported NRMT1 substrates

B3: regulator of chromosome condensation 1 (RCC1): reported NRMT1 substrate protein (protein, UniProt P18754 2-421, looked up)
Regulator of chromosome …: SPKRIAKRRSPPADAIPKSKKVKVSHRSHSTEPGLVLTLGQGDVGQLGLGENVMERKKPALVSIPEDVVQAEAGGMHTVCLSKSGQVYSFGCNDEGALGRDTSVEGSEMVPGKVELQEKVVQVSAGDSHTAALTDDGRVFLWGSFRDNNGVIGLLEPMKKSMVPVQVQLDVPVVKVASGNDHLVMLTADGDLYTLGCGEQGQLGRVPELFANRGGRQGLERLLVPKCVMLKSRGSRGHVRFQDAFCGAYFTFAISHEGHVYGFGLSNYHQLGTPGTESCFIPQNLTSFKNSTKSWVGFSGGQHHTVCMDSEGKAYSLGRAEYGRLGLGEGAEEKSIPTLISRLPAVSSVACGASVGYAVTKDGRVFAWGMGTNYQLGTGQDEDAWSPVEMMGKQLENRVVLSVSSGGQHTVLLVKDKEQS
Human NRMT1 [3]
  reported NRMT1 substrate, in words: reported NRMT1 substrates

## Me2-GPRRRSRKP [α-N-dimethylated CENP-A (1–9) peptide]
Human NRMT1 [5]
  Tm of the NRMT1–CENP-A complex: 52.5 °C
Human NRMT1 [6]
  Kd: 390 nM
  dH: -11.8 kcal/mol

B4: CENP-B: reported NRMT1 substrate protein (protein, UniProt P07199 2-599, looked up)
Major centromere autoantigen B: GPKRRQLTFREKSRIIQEVEENPDLRKGEIARRFNIPPSTLSTILKNKRAILASERKYGVASTCRKTNKLSPYDKLEGLLIAWFQQIRAAGLPVKGIILKEKALRIAEELGMDDFTASNGWLDRFRRRHGVVSCSGVARARARNAAPRTPAAPASPAAVPSEGSGGSTTGWRAREEQPPSVAEGYASQDVFSATETSLWYDFLPDQAAGLCGGDGRPRQATQRLSVLLCANADGSEKLPPLVAGKSAKPRAGQAGLPCDYTANSKGGVTTQALAKYLKALDTRMAAESRRVLLLAGRLAAQSLDTSGLRHVQLAFFPPGTVHPLERGVVQQVKGHYRQAMLLKAMAALEGQDPSGLQLGLTEALHFVAAAWQAVEPSDIAACFREAGFGGGPNATITTSLKSEGEEEEEEEEEEEEEEGEGEEEEEEGEEEEEEGGEGEELGEEEEVEEEGDVDSDEEEEEDEESSSEGLEAEDWAQGVVEAGGSFGAYGAQEEAQCPTLHFLEGGEDSDSDSEEEDDEEEDDEDEDDDDDEEDGDEVPVPSFGEAMAYFAMVKRYLTSFPIDDRVQSHILHLEHDLVHVTRKNHARQAGVRGLGHQS
Human NRMT1 [3]
  reported NRMT1 substrate, in words: reported NRMT1 substrates

B5: myosin light chain 2: reported NRMT1 substrate protein (protein, UniProt P10916 2-166, looked up)
Myosin regulatory light chain …: APKKAKKRAGGANSNVFSMFEQTQIQEFKEAFTIMDQNRDGFIDKNDLRDTFAALGRVNVKNEEIDEMIKEAPGPINFTVFLTMFGEKLKGADPEETILNAFKVFDPEGKGVLKADYVREMLTTQAERFSKEEVDQMFAAFPPDVTGNLDYKNLVHIITHGEEKD
Human NRMT1 [3]
  reported NRMT1 substrate, in words: reported NRMT1 substrates
